Paper PMC6272120 (Cancer Science, 2018)

Tests used:
786‐O and ACHN cells [1] = assay: Wound healing and transwell migration assay; assay type: cell-based, human
Summary of the method: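 Transwell, 8-μm pores: 1 × 10⁴ cells (migration) or 2 × 10⁴ on Matrigel (invasion) in serum-free medium with treatment above complete medium at matching concentration, 24 h. Cells fixed 4% paraformaldehyde, stained .1% crystal violet, counted in 4 random fields. Mean ± SD, 3 experiments.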

[2] = test system: E‐cadherin, N‐cadherin, vimentin in 786‐O and ACHN cells; assay: Western blot of EMT‐related proteins; assay type: cell-based, human
786‐O cells = assay: Cell viability assay; assay type: cell-based; details: Homo sapiens
Summary of the method: (§1)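 Cells in RPMI-1640 with 10% FBS, seeded 5 × 10³/well, left overnight. Medium then replaced with test compound at 0, 10, 20, 40, 60, 80 and 100 μmol/L for 24 or 48 h. CCK8 added for 4 h at 37°C; OD read at 490 nm. Mean ± SD of 3 independent experiments.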

ACHN cells = assay: Cell viability assay; assay type: cell-based; details: Homo sapiens
Summary of the method: as §1

[3] = test system: HK‐2 normal renal tubular epithelial cells; assay: Cell viability assay; assay type: cell-based, human; details: HK‐2, low doses of TQ (less than 60 μmol/L)
786‐O and ACHN cells [4] = assay: Transwell invasion assay; assay type: cell-based, human; details: 0, 20, 40, 60 μmol/L TQ
[5] = test system: LC3 in 786‐O and ACHN cells; assay: Autophagy detection; assay type: cell-based, human
Summary of the method: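 786-O and ACHN cells pretreated 4 h with AMPK inhibitor (50 μmol/L), then 40 μmol/L test compound 24 h. RIPA lysis with protease/phosphatase inhibitors and PMSF on ice; BCA-normalised; 10%-15% SDS-PAGE, PVDF, 10% milk block 2 h RT; anti-LC3-I/II overnight 4°C, secondary 1 h; ECL detection. Mean ± SD of 3 independent experiments.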

[6] = test system: AMPK/mTOR signaling pathway in 786‐O and ACHN cells; assay: Western blot of AMPK/mTOR signaling pathway; assay type: cell-based, human; details: 0, 20, 40, 60 μmol/L TQ, 24 hours
Summary of the method: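 786-O and ACHN cells exposed 24 h to test compound at 0, 20, 40, 60 μmol/L. RIPA lysis with protease/phosphatase inhibitors and PMSF; BCA-normalised; 10%-15% SDS-PAGE, PVDF, 10% milk block. Probed overnight at 4°C for AMPK, p-AMPK (Thr172), mTOR, p-mTOR (Ser2448), p-S6K (Thr389), LC3; secondary 1 h; ECL. Mean ± SD, 3 independent experiments.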

786‐O xenograft tumors = assay: Subcutaneous 786‐O xenograft tumor model; assay type: in vivo, nude mice
Summary of the method: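 Male nude mice, 5 weeks old, 19-22 g, given 1 × 10⁶ 786-O cells s.c. with Matrigel in the right flank. At 100-150 mm³, randomised 5 per group: intraperitoneal DMSO or test compound 20 mg/kg every 3 days. Volume ((length × width²) × .5) and body weight recorded every 3 days. Tumours excised and weighed after 30 days. Mean ± SD.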

[7] = test system: lung metastasis of 786‐O cells; assay: Metastatic tumor model, luciferase‐tagged 786‐O cells via tail veins; assay type: in vivo, nude mice; details: vs control
Summary of the method: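 Male nude mice, 5 weeks old, 19-22 g, received luciferase-tagged 786-O cells by tail vein, then two groups. Dosing was intraperitoneal DMSO (control) or test compound 20 mg/kg every 3 days. At day 30: D-luciferin 150 mg/kg i.p., 10 min wait, chloral hydrate anaesthesia, then bioluminescence imaging. Lung tumours harvested and H&E-stained.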

RCC cells = assay: Comparison of TQ with everolimus; assay type: cell-based, human; details: Figure S3
[8] = 3‐MA 5 mmol/L with TQ 40 μmol/L
[9] = TQ 20 mg/kg intraperitoneal every 3 days, 30 days
[10] = compound C 50 μmol/L pretreatment 4 hours, then TQ 40 μmol/L 24 hours

Cn1cnc(N)c2ncnc1-2 [3‐MA, 3‐methyladenine]
effect on anti‐migratory ability of TQ (786‐O and ACHN cells [1]; [8]): remarkably attenuated | effect on TQ‐induced MET [2, 8]: abate TQ‐induced MET

CC1=CC(=O)C(C(C)C)=CC1=O [TQ, 2‐methyl‐5‐isopropyl‐1,4‐benzoquinone]
IC50 (786‐O cells; 786-0, 24 h, read-out: IC50 value, inhibition on cell growth): 55 µM | inhibition at 40 µM (786‐O cells; 786-0, read-out: inhibitory rate of cell proliferation): < 20% | IC50 (ACHN cells; 24 h, read-out: IC50 value, inhibition on cell growth): 72 µM | inhibition at 40 µM (ACHN cells; read-out: inhibitory rate of cell proliferation): < 20% | effect on cell growth of normal cells [3]: no significant decrease in cell growth | cancer cell migration (786‐O and ACHN cells [1]; wound healing 40 μmol/L, transwell 0, 20, 40, 60 μmol/L, 24 hours): attenuated cancer cell migration in a time‐dependent and concentration‐dependent manner | number of invaded cells (786‐O and ACHN cells [4]): number of invaded cells decreased with the increase of TQ concentration | expression of EMT markers ([2]; different concentrations for 24 hours or 40 μmol/L for different times): upregulated epithelial markers (E‐cadherin), while downregulating mesenchymal markers (N‐cadherin, vimentin) | LC3 puncta (autophagosomes and autolysosomes) ([5]; 40 μmol/L TQ, 24 hours, vs control group): number of both yellow and red puncta increased dramatically | LC3‐II expression ([5]; western blot, different concentrations of TQ): upregulate LC3‐II in a concentration‐dependent manner | expression of p‐AMPK [6]: elevated | expressions of p‐mTOR and p‐S6K [6]: reduced | tumor growth / tumor weight vs control (786‐O xenograft tumors; [9]): TQ inhibited RCC cell growth in vivo | expression of E‐cadherin and N‐cadherin in xenograft tumors (786‐O xenograft tumors; immunohistochemistry and western blot, TQ 20 mg/kg): increased expression of E‐cadherin and decreased expression of N‐cadherin | lung metastasis (bioluminescence) [7, 9]: significantly inhibited lung metastasis | number of metastatic nodules in the lungs (H&E) ([7]; TQ 20 mg/kg): significant decrease in the number of metastatic nodules

c1cc(-c2cnn3cc(-c4ccc(OCCN5CCCCC5)cc4)cnc23)ccn1 [compound C]
effect on TQ anti‐migratory and anti‐invasive effects (transwell) (786‐O and ACHN cells [1]; [10]): attenuated the migratory and invasive capacities of autophagy induced by TQ | effect on TQ‐induced MET [2, 10]: weakened TQ‐induced MET | effect on TQ‐induced LC3 [5, 10]: effects of TQ on LC3 could be receded

CO[C@H]1C[C@@H]2CC[C@@H](C)[C@@](O)(O2)C(=O)C(=O)N2CCCC[C@H]2C(=O)O[C@H]([C@H](C)C[C@@H]2CC[C@@H](OCCO)[C@H](OC)C2)CC(=O)[C@H](C)/C=C(\C)[C@@H](O)[C@@H](OC)C(=O)[C@H](C)C[C@H](C)/C=C/C=C/C=C/1C [everolimus]
inhibiting migration and invasion, inducing autophagy and MET, compared with TQ (RCC cells): significantly more potent than TQ
